From PubChem BioAssay
CHRM5 antagonist = antagonists of human muscarinic M5 receptor (CHRM5); AID 624040; inhibition, % at 3 µM; CHO-hM5 cells, Fluo-8 calcium fluorescence, ACh EC80; 360,000 compounds, 0.59% hits; P08912;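 active = inhibition above a per-plate cutoff, the mean of that plate's test compounds plus 3 SD, cut at about 27% in these data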;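 note: 0% = acetylcholine EC80 with DMSO and 100% = DMSO without agonist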
M5 PAM = CHRM5 positive allosteric modulation | P08912 | CHO-K1 hM5, Fluo-8 calcium, ACh EC20 PAM; 0% = ACh EC20, 100% = ACh EC100 | activation, % at 3 µM | 360,000 compounds, 0.3% hits | AID 624038;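 active = activation above the run cutoff, the mean activation of all test compounds plus 3 SD, cut at about 18% in these data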
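System: CHO-K1 cell line with stable human muscarinic M5 receptor expression | Also added: EC20 acetylcholine as agonist stimulus | Compound: One concentration, 3 µM final (nominal) | Timing: Fluo-8 loading 80 min at 37 °C plus 30 min room temperature | Measured by: Fluo-8 calcium dye fluorescence, kinetic read | Read-out basis: % activation, ACh-normalized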
M1 ag = activates human CHRM1 receptor; CHO-K1 hM1, Fluo-8 calcium fluorescence, agonist mode; 0% DMSO, 100% acetylcholine EC100; P11229; 360,000 compounds, 0.33% hits; activation, % at 3 µM;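 active = activation above the run's mean compound activation plus 3 SD, cut at about 16% in these data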;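 note: peak over basal fluorescence ratio within a 140 s kinetic read after compound addition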
Target sequence (P11229 whole entry, looked up): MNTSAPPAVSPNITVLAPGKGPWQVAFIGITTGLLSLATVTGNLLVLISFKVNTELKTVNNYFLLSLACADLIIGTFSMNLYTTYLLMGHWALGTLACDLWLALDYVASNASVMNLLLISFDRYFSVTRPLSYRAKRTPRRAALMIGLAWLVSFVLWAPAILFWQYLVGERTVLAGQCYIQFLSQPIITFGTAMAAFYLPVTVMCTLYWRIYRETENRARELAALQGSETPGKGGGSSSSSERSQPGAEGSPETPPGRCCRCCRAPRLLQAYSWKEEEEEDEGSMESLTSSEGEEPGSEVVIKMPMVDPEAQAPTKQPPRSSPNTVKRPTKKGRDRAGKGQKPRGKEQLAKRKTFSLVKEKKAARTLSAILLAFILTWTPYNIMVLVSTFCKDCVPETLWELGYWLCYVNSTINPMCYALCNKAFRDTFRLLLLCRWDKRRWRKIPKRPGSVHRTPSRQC
M1 antag = blocks human M1 muscarinic receptor; AID 588852; inhibition, % at 3 µM; CHO-K1 hM1, Fluo-8 calcium fluorescence, ACh EC80 antagonist; 360,000 compounds, 1.3% hits; P11229;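 active = percent inhibition above its own plate's cutoff, namely the mean of that plate's compound wells plus 3 SD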;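 note: peak over basal fluorescence ratio during 140 s after agonist addition; 0% = ACh EC80 plus DMSO and 100% = DMSO alone without agonist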
CHRM5 agonist = agonists of human muscarinic M5 receptor (CHRM5). CHO-K1 hM5 cells, Fluo-8 calcium fluorescence; 0% DMSO wells, 100% maximal acetylcholine response. activation, % at 3 µM. 360,000 compounds, 0.19% hits;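 active = activation above the run's mean over test compounds plus 3 SD, cut at about 23% in these data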;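 note: signal is peak over basal fluorescence ratio across the kinetic read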
CHRM1 PAM = human CHRM1 positive allosteric modulation. CHO-K1 hM1, Fluo-8 calcium fluorescence, ACh EC20; 0% = ACh EC20, 100% = maximal ACh. activation, % at 3 µM. 360,000 compounds, 0.088% hits; in the data active = activation above about 19%, passing the limit was not always enough
Numbers without * were called inactive. Sampled rows, rich in hits. Any-hit rate of the full collection: about 2.2%.

SMILES	CHRM5 antagonist	M5 PAM	M1 ag	M1 antag	CHRM5 agonist	CHRM1 PAM
CC(C(=O)Nc1ccc(OCc2ccccc2)cc1)N1CCCC1 (stereo unspecified)	10.4	-5.8	-7.8	49.1*	-15.8	-23.8
CC(C)Nc1nc(NCc2ccccc2)c2sccc2n1	3.6	-6.3	-3.9	10.2	1.2	-9.9
CCC1CCCCN1CCCNC(=O)Cn1ncc2c(C)n(Cc3ccccc3Cl)c(C)c2c1=O (stereo unspecified)	6.9	-7.3	-14.2	44.4*	-5.7	-30.2
CCOc1ccc(S(=O)(=O)NC(Cc2cnc[nH]2)C(=O)O)cc1 (stereo unspecified)	5.0	9.1	-0.1	-1.2	4.5	3.9
Cc1cc(C)n2nc(N)c(N=Nc3ccccc3)c2n1	2.1	-2.9	-3.1	19.1	-0.1	-5.5
Cc1ccc(-n2nnnc2SCC(=O)Nc2ccc(N3CCN(C)CC3)cc2)c(C)c1	7.8	-7.8	-4.9	-5.8	-7.2	-3.9
COc1ccc(C(=O)C2CCCN(Cc3cc(C)c(O)c(C)c3)C2)c(OC)c1 (stereo unspecified)	-2.2	4.4	-9.6	-20.3	-0.8	11.5
NC(=S)Nn1c(-c2ccccc2)nc2ccccc2c1=O	-4.0	22.1*	-4.3	-5.1	1.9	7.6
Cc1ccc(Cl)cc1N1CCN(Cc2cc(=O)n3ccsc3n2)CC1	-14.0	19.2*	-2.4	1.4	0.3	2.4
Cn1c(=O)[nH]c(=O)c2c1nc(NCCN)n2CCOc1ccccc1	6.0	2.0	-7.0	-10.5	-3.0	3.0
CCCCN(C(=O)CCNC(=O)NC12CC3CC(CC(C3)C1)C2)c1c(N)n(CCC)c(=O)[nH]c1=O	4.4	0.1	-2.4	-19.9	1.0	14.8
COc1ccc(CC(=O)Nc2nc(-c3ccc(OC)c(OC)c3)cs2)cc1OC	-0.7	-12.4	16.3*	-4.5	23.4*	5.7
COc1ccc(N=Nc2ccc(O)c3ncccc23)cc1	0.8	5.8	6.1	-11.6	6.3	17.5
CC1(C)Cc2cccc(OCC(=O)Nc3ccccc3N3CCOCC3)c2O1	7.8	15.2	-2.9	29.7*	8.0	-12.6
CCCC(O)(c1ccc(Cl)cc1)C(CN1CCOCC1)c1ccc(Cl)cc1 (stereo unspecified)	-1.5	-11.5	-7.1	5.9	-10.2	-4.3
O=C(c1ccccc1)C1CCN(C(=O)c2c(F)cccc2F)CC1	0.8	0.8	-2.6	9.2	-1.2	0.2
CCC[C@@H](CN1CCC[C@H]1CN1C(N)=NC[C@H]1CC(C)C)N1C[C@@H]([C@H](C)CC)N(CCc2ccc(Cl)c(Cl)c2)C1=N	-9.4	-4.6	-11.1	38.4*	-3.5	-28.9
Cc1ccc(/C=C/C(=O)c2c(C)cc(C)[nH]c2=O)cc1	0.1	3.6	-6.5	-0.5	-3.5	5.6
COc1cc(OC)cc(C(=O)NC(C(=O)NCc2ccccn2)C(C)C)c1 (stereo unspecified)	2.8	-0.5	-9.0	78.5*	-2.9	-29.0
O=C(Nc1ccc(Cl)cc1)Nc1cc([N+](=O)[O-])ccc1F	3.4	-1.1	-5.5	-1.0	0.6	0.1
Cc1nn(C)cc1/C=N/NC(=O)Cn1nccc1C	-3.5	-0.2	-1.1	-2.1	-0.2	3.8
COc1ccc(C2CC(c3ccc(Cl)cc3)=NN2C(=O)c2cccc([N+](=O)[O-])c2)cc1 (stereo unspecified)	-8.8	8.5	-5.5	-6.0	-0.8	17.2
O=C(NCC(=O)N(CC1CCCO1)C(C(=O)NC1CCCCC1)c1ccccc1)c1cccs1 (stereo unspecified)	-2.3	7.2	-0.9	-20.4	-0.4	6.7
CCOC(=O)C1CCCN(C(=O)C2c3ccccc3Oc3ccccc32)C1 (stereo unspecified)	2.5	-8.5	79.2*	34.6*	27.1*	-29.6
Cc1c(N=c2scc(-c3ccccc3)n2C)c(=O)n(-c2ccccc2)n1C	9.1	-26.9	-5.8	97.9*	-15.6	-23.8
SMILES	CHRM5 antagonist	M5 PAM	M1 ag	M1 antag	CHRM5 agonist	CHRM1 PAM
Cc1onc(-c2c(Cl)cccc2Cl)c1C(=O)NCCCN1CCOCC1	-4.2	-3.0	-5.8	-4.4	-11.1	2.9
Cc1onc(-c2c(F)cccc2Cl)c1C(=O)N1CCc2ccccc2C1	-0.7	-3.8	-5.8	27.3	-5.7	-6.0
COc1ccc(CN(C)C(=O)C(Cc2ccccc2)NC(=O)c2ccccc2)c(OC)c1 (stereo unspecified)	12.2	-24.3	-0.5	-2.0	-1.5	-2.8
Cc1ccc(S(=O)(=O)N2CCN(C(=O)c3sccc3-c3ccccc3)CC2)cc1	29.6*	-11.9	-5.6	17.6	-5.9	-6.6
COc1cccc(NC(=O)C2CCN(S(=O)(=O)c3ccc(N4CCCC4=O)cc3)CC2)c1	9.6	-15.0	2.6	4.9	6.3	-12.0
Cn1c(C(=O)NCCCN2CCc3ccccc3C2)cc2c(=O)n(C)c3ccccc3c21	-6.1	3.6	-13.8	34.4*	-2.2	-20.4
Nc1c(C(=O)NCCN2CCOCC2)c2nc3ccccc3nc2n1-c1cccc(F)c1	1.0	-0.7	-3.7	6.0	-1.5	0.1
CN(Cc1cnn(C)c1)C(=O)CC1C(=O)NCCN1Cc1cccc(Oc2ccccc2)c1 (stereo unspecified)	32.4*	-14.0	-3.6	4.5	-5.8	0.8
CCCCN(C(C)=O)c1ccc2c(c1)C1CC2CCN1C(=O)OCc1ccccc1 (stereo unspecified)	8.0	-5.4	-6.8	33.6*	0.2	-14.4
CC1=CC(C)(C)N(C(=O)CCl)c2cc(C)ccc21	2.0	1.8	-6.4	-3.9	-3.8	4.9
C=CCc1ccccc1OCC(=O)NNC(=S)NCc1ccccc1	11.4	-16.5	-5.3	7.1	-7.6	-11.5
Cc1cc(C(=O)N(C)CC2CCCN(CCc3ccc(F)cc3)C2)c(C)o1 (stereo unspecified)	-14.1	0.5	-7.0	18.9	-8.2	-16.8
CC1CCC2C(=O)N(c3ccc(NC4CCN(Cc5ccccc5)CC4)c([N+](=O)[O-])c3)C(=O)C2C1 (stereo unspecified)	24.3	-35.7	-7.7	80.3*	-18.0	-26.4
COCCOc1cc(-n2ccnc2SC)c(Cl)cc1Cl	8.9	2.9	-3.9	0.0	-2.8	-0.2
CC(C)=NNc1nc2sc3c(c2c(=O)[nH]1)CC(C)(C)OC3	-8.8	4.1	-6.9	-2.7	-0.9	1.5
Cc1ccc(SCCN2CCN(CCc3ccccc3)CCC2=O)cc1	10.7	-4.7	-12.8	10.7	-8.0	-5.3
CSc1ncc(Cl)c(C(=O)Nc2ccccc2[N+](=O)[O-])n1	-0.2	-1.5	-1.3	-10.0	-0.1	3.3
O=C(NCc1ccccc1C(F)(F)F)c1cccc2c1C(=O)c1ccc(N3CCOCC3)cc1S2(=O)=O	13.5	-18.4	-0.1	21.7	5.3	-11.7
CC[C@@H](C)[C@@H]1CN([C@@H](C)CN2CCC[C@H]2CN2C(N)=NC[C@H]2CC(C)C)C(=N)N1CCc1ccc(Cl)c(Cl)c1	3.2	-0.6	-13.3	38.5*	-13.0	-39.4
